A selection: hits, their analogues and other compounds. The true share with any hit is near 2.7%.
HTR2A ag: agonists of mouse serotonin 5-HT2A receptor (HTR2A). AID 624169. 360,000 tested, 0.66% active. activation, % at 7.6 µM. CHO-K1 mHTR2A beta-arrestin complementation, luminescence; percent of 30 µM serotonin response. P35363;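 active means activation above a run cutoff, the mean activation of all tested compounds plus 3 SD, cut at about 14% in these data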;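 further: 0% = plate median of compound wells and 100% = 30 µM serotonin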
Lipid droplet: hepatic lipid droplet formation modulation. inhibition, % at 6.5 µM. AML12 mouse hepatocytes, oleate lipid droplets, BODIPY imaging. 240,000 tested, 0.4% active. AID 1656;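 active means lipid droplet intensity inhibited by at least 50%, with more than 500 cells counted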
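Material – AML12 mouse liver cells · Also added – oleate loading, 100 µM · Compound dosing – 6.5 µM single-point dosing · Times – overnight treatment with compound plus oleate · Measured by – fluorescence imaging, 20x objective, two fields per well · Read-out – percent inhibition of filter-corrected integrated lipid droplet intensity per well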
PREPL inh: inhibitors of human prolyl oligopeptidase-like enzyme PREPL; recombinant PREPL, fluorescence polarization activity-based probe; Q4J6C6; 320,000 tested, 0.68% active; AID 2751; inhibition, % at 5.96 µM; in the data active means inhibition above about 43%;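 further: 0% = enzyme with DMSO and 100% = wells lacking enzyme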
NTR1 agonist: activates human neurotensin receptor 1. NTR1-U2OS beta-arrestin-GFP spot imaging, agonist mode. activation, % at 20 µM. 330,000 tested, 0.17% active. AID 493036;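 active means activation at or above 40% of the spot to cytoplasm intensity ratio, with at least 20 cells analyzed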;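 further: 0% = DMSO without peptide and 100% = 100 nM NTR1 peptide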
MC4R antag cAMP: human MC4R antagonism in cAMP assay | MC4R-expressing cells, MTII-stimulated cAMP, LANCE TR-FRET | inhibition, % at 6.5 µM | 360,000 tested, 0.48% active | AID 540295;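 active means inhibition above its plate's cutoff, the mean of tested wells on that plate plus 3 SD, cut at about 29% in these data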;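 further: 0% = Melanotan II alone and 100% = Melanotan II plus saturating MCL0020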
Target sequence (P32245 whole entry, looked up): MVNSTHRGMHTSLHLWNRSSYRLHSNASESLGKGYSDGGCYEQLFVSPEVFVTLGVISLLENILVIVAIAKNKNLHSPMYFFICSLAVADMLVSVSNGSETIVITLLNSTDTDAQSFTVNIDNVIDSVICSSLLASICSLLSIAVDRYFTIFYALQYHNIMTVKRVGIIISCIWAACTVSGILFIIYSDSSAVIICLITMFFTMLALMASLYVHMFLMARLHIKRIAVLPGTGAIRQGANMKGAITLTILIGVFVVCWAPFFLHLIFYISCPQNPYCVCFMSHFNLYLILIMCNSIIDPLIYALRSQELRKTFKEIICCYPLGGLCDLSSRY
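System: U2OS-MC4R stable cell line; Technique: Eu-cAMP/anti-cAMP TR-FRET, emission 671 nm; Repeats: single well per compound; Also added: Melanotan II; Dosing: one concentration, 6.5 µM nominal; Schedule: 30-min compound, 1-h challenge, 1-h detection, room temperature.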
MC4R ag barr: agonists of human melanocortin 4 receptor (MC4R) beta-arrestin | U2OS MC4R beta-arrestin complementation, luminescence; percent of melanotan II response, DMSO zero | activation, % at 8.9 µM | 360,000 tested, 0.98% active;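 active means activation above a per-plate cutoff, the mean activation of sample wells on that plate plus 3 SD, cut at about 8% in these data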
MC4R barr ag: human MC4R beta-arrestin agonism confirmation. shares compounds with MC4R ag barr. U2OS MC4R beta-arrestin recruitment, luminescence; scaled DMSO 0%, Melanotan II 100%. activation, % at 8.9 µM. 2,400 tested, 31% active. AID 602192;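 active means mean activation across replicates above the hit cutoff set in the earlier primary screen, cut at about 8% in these data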
MOR DOR agonist: counter-screen for MC4R agonists: agonists of mu-delta opioid heterodimer; 2,400 tested, 5.8% active; shares compounds with MC4R ag barr; AID 602194; U2OS PathHunter beta-arrestin, beta-gal luminescence; percent of deltorphin B response, DMSO zero; activation, % at 9.2 µM;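 active means mean activation across replicates exceeds the hit threshold derived in the earlier primary screen, cut at about 18% in these data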;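 further: 100% = deltorphin B at 0.9 µM final and 0% = DMSO alone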
An asterisk follows results filed as active.

CN(C)CCCN(C(=O)CCc1ccccc1)c1nc2ccc(Cl)cc2s1 was read as HTR2A ag -10, Lipid droplet 6, PREPL inh -48, NTR1 agonist 7, MC4R antag cAMP -4, MC4R ag barr 11*, MC4R barr ag 31* and MOR DOR agonist 16.
For Cc1ccc(C(=O)Nc2cc(Cl)ccc2OC(=O)c2ccc(C)cc2)cc1 the results were PREPL inh 6 and NTR1 agonist 0.
Screening Cc1nc(C(=O)N2CCc3c([nH]c4ccccc34)C2c2ccccn2)cs1 (stereo unspecified) returned HTR2A ag -8, Lipid droplet -11, PREPL inh 3, NTR1 agonist 0, MC4R antag cAMP -4 and MC4R ag barr -3.
For COCCN1C(=O)COc2ccccc2C1C(=O)NC1CCCCC1 (stereo unspecified) the results were HTR2A ag -2.
`O=C(COC(=O)/C=C/c1cccs1)Nc1nc(-c2ccccc2)cs1` gave HTR2A ag 1, Lipid droplet 2, PREPL inh -8, NTR1 agonist 5, MC4R antag cAMP 18, MC4R ag barr 32*, MC4R barr ag 5 and MOR DOR agonist 7.
For Cc1ccc(NCCCn2cnc(C(=O)Nc3ccc(C)c(C)c3)n2)cc1C the results were HTR2A ag 3, MC4R antag cAMP 11 and MC4R ag barr 8.
O=C(NCCc1ccc(F)cc1)Nc1ccccc1Cl was read as HTR2A ag -1, Lipid droplet 2, NTR1 agonist 0, MC4R antag cAMP 12 and MC4R ag barr 0.
O=C(COC(=O)c1ccc(Br)cc1)NCc1ccccc1 was read as HTR2A ag -3, Lipid droplet 2, PREPL inh 8, NTR1 agonist 2, MC4R antag cAMP 7 and MC4R ag barr -1.
COc1ccc(C(=O)Nc2cc(Cl)ccc2OC(=O)c2ccc(OC)cc2)cc1 was read as HTR2A ag 1, PREPL inh -3, NTR1 agonist 1, MC4R antag cAMP 16, MC4R ag barr 14*, MC4R barr ag 2 and MOR DOR agonist 2.
O=C(COn1nnc2ccc(Cl)cc21)Nc1ccc(F)cc1 was read as HTR2A ag -5, Lipid droplet -2, PREPL inh -12, NTR1 agonist -1, MC4R antag cAMP 9 and MC4R ag barr 4.
For CCc1ccc(-c2nn(-c3ccccc3)cc2C2SCC(=O)N2Cc2ccco2)cc1 (stereo unspecified) the results were HTR2A ag -3, Lipid droplet 31, PREPL inh 20, NTR1 agonist 3, MC4R antag cAMP -2 and MC4R ag barr 1.
`O=C(c1ccc2n[nH]nc2c1)N1CCN(c2ccc(C(F)(F)F)cn2)CC1` gave HTR2A ag 1, PREPL inh 8, NTR1 agonist 4, MC4R antag cAMP 11 and MC4R ag barr 1.
For CC1=C/C(=N\NC(=O)c2ccccc2)CC1 the results were HTR2A ag 2, Lipid droplet -10, PREPL inh 3, NTR1 agonist 0, MC4R antag cAMP 4 and MC4R ag barr 0.
Screening Cc1cc(NC(=O)COc2ccc3oc4ccccc4c3c2)no1 returned HTR2A ag 2, PREPL inh -1, NTR1 agonist 0, MC4R antag cAMP 3, MC4R ag barr 10*, MC4R barr ag 1 and MOR DOR agonist 2.
`C#CCn1c(=NC(=O)c2ccc(Cl)s2)sc2cccc(OC)c21` gave HTR2A ag -3, Lipid droplet -4, PREPL inh -8, NTR1 agonist 9, MC4R antag cAMP 9, MC4R ag barr 15*, MC4R barr ag 6 and MOR DOR agonist 2.
O=C(Nc1ccccc1)c1cccc(C(=O)Nc2ccccc2)n1 was read as HTR2A ag 1, Lipid droplet 0, PREPL inh 3, NTR1 agonist 0, MC4R antag cAMP 7 and MC4R ag barr -2.
Screening CCCN(C1CCS(=O)(=O)C1)S(=O)(=O)c1cc(OC)ccc1OC (stereo unspecified) returned HTR2A ag 3, PREPL inh 10, NTR1 agonist -2, MC4R antag cAMP 5 and MC4R ag barr -1.
OCC[C@@H]1C[C@@H](O)[C@H](O)[C@]2(Cc3ccccc3O2)O1 was read as HTR2A ag 5, Lipid droplet 1, PREPL inh -4, NTR1 agonist 1, MC4R antag cAMP -2 and MC4R ag barr -1.
Screening Cc1c(Cl)cccc1NC(=O)CNC(=O)CCCc1nc2ccccc2c(=O)[nH]1 returned HTR2A ag 1, NTR1 agonist -1, MC4R antag cAMP -2 and MC4R ag barr 1.
Screening CC(=O)Nc1nnc(SCC(=O)c2ccc3c(c2)Cc2ccccc2-3)s1 returned HTR2A ag -1, Lipid droplet 12, PREPL inh -20, NTR1 agonist 4, MC4R antag cAMP 20, MC4R ag barr 12*, MC4R barr ag 6 and MOR DOR agonist 2.
For COc1ccc(CNC(=O)Nc2nc(C(N)Cc3ccc(C(F)(F)F)cc3)cs2)cc1 (stereo unspecified) the results were HTR2A ag -2, MC4R antag cAMP -7, MC4R ag barr 16*, MC4R barr ag 17* and MOR DOR agonist 12.
`COc1ccc(/C=C2/N=C(SCC(=O)Nc3cc(C)on3)N(c3ccccc3)C2=O)cc1` gave HTR2A ag 0, Lipid droplet -1, PREPL inh -3, MC4R antag cAMP -7, MC4R ag barr 11*, MC4R barr ag 5 and MOR DOR agonist 5.
Cc1ccc(-n2nc3c(N4CCC(C(=O)NCCc5cccs5)CC4)nnc(C)c3c2C)cc1 was read as HTR2A ag -1, Lipid droplet -8, PREPL inh 31, NTR1 agonist 2, MC4R antag cAMP 7, MC4R ag barr 15*, MC4R barr ag 12* and MOR DOR agonist 3.
For CCOc1ccc(Br)cc1S(=O)(=O)Nc1ccc(C(=O)Nc2ccc(C)cc2)cc1 the results were HTR2A ag -3, Lipid droplet 14, PREPL inh -3, NTR1 agonist 2, MC4R antag cAMP 6, MC4R ag barr 10*, MC4R barr ag -2 and MOR DOR agonist 5.
`CC1CCc2sc(C(=O)Nc3nnc(SCc4ccc(F)cc4)s3)cc2C1` (stereo unspecified) gave HTR2A ag 2, Lipid droplet -3, PREPL inh 8, NTR1 agonist 2, MC4R antag cAMP 3, MC4R ag barr 33*, MC4R barr ag 12* and MOR DOR agonist 2.
